According to ChEMBL document CHEMBL1137007, “Synthesis of 4-substituted pyrido[2,3-d]pyrimidin-4(1H)-one as analgesic and anti-inflammatory agents” (Bioorg Med Chem Lett, 2009):

Assays:
[1] = test system: Rattus norvegicus; experiment: Antiinflammatory activity in rat assessed as inhibition of carrageenan-induced paw oedema at 10 mg/kg, po after 3 hrs; format: functional; design: scale not given: the % may be the effect or the level left
Summary of the method: (§1)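 Rats, six per group, were dosed orally (10 or 20 mg/kg, suspension in 1% carboxymethyl cellulose) before carrageenan paw injection. Paw volume was read by mercury-displacement plethysmography just before and 30 min, 1, 2 and 3 h after carrageenan. %inhibition = 100[1 − (a − x)/(b − y)], with the test group's pre/post volumes set against the vehicle control group's. Reported as mean ± SEM (n = 6) with ANOVA.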

[2] = test system: Mus musculus; experiment: Analgesic activity in Wister albino mice at 20 mg/kg, po after 3 hrs by tail-flick test
[3] = test system: Rattus norvegicus; experiment: Antiinflammatory activity in rat assessed as inhibition of carrageenan-induced paw oedema at 20 mg/kg, po after 30 mins; format: functional; design: scale not given: the % may be the effect or the level left; summary of the method: as §1
[4] = test system: Mus musculus; experiment: Analgesic activity in Wister albino mice at 10 mg/kg, po after 3 hrs by tail-flick test
[5] = test system: Mus musculus; experiment: Analgesic activity in Wister albino mice at 10 mg/kg, po after 30 mins by tail-flick test
[6] = test system: Rattus norvegicus; experiment: Antiinflammatory activity in rat assessed as inhibition of carrageenan-induced paw oedema at 10 mg/kg, po after 2 hrs; format: functional; design: scale not given: the % may be the effect or the level left; summary of the method: as §1
[7] = test system: Rattus norvegicus; experiment: Antiinflammatory activity in rat assessed as inhibition of carrageenan-induced paw oedema at 10 mg/kg, po after 1 hr; format: functional; design: scale not given: the % may be the effect or the level left; summary of the method: as §1
[8] = test system: Rattus norvegicus; experiment: Antiinflammatory activity in rat assessed as inhibition of carrageenan-induced paw oedema at 20 mg/kg, po after 1 hr; format: functional; design: scale not given: the % may be the effect or the level left; summary of the method: as §1
[9] = test system: Rattus norvegicus; experiment: Antiinflammatory activity in rat assessed as inhibition of carrageenan-induced paw oedema at 10 mg/kg, po after 30 mins; format: functional; design: scale not given: the % may be the effect or the level left; summary of the method: as §1
[10] = test system: Mus musculus; experiment: Analgesic activity in Wister albino mice at 20 mg/kg, po after 30 mins by tail-flick test
[11] = test system: Rattus norvegicus; experiment: Antiinflammatory activity in rat assessed as inhibition of carrageenan-induced paw oedema at 20 mg/kg, po after 3 hrs; format: functional; design: scale not given: the % may be the effect or the level left; summary of the method: as §1
[12] = test system: Mus musculus; experiment: Analgesic activity in Wister albino mice at 20 mg/kg, po after 2 hrs by tail-flick test
[13] = test system: Rattus norvegicus; experiment: Antiinflammatory activity in rat assessed as inhibition of carrageenan-induced paw oedema at 20 mg/kg, po after 2 hrs; format: functional; design: scale not given: the % may be the effect or the level left; summary of the method: as §1
[14] = test system: Mus musculus; experiment: Analgesic activity in Wister albino mice at 20 mg/kg, po after 1 hr by tail-flick test
[15] = test system: Mus musculus; experiment: Analgesic activity in Wister albino mice at 10 mg/kg, po after 1 hr by tail-flick test
[16] = test system: Mus musculus; experiment: Analgesic activity in Wister albino mice at 10 mg/kg, po after 2 hrs by tail-flick test
[17] = test system: Rattus norvegicus; experiment: Toxicity in Wistar albino rat assessed as ulcer index at 20 mg/kg, ip administered once daily for 3 days; format: organism-based; design: dose 20 mg/kg, route intraperitoneal; conditions: in vivo, 72 h
Summary of the method: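 Wistar albino rats of either sex (150–200 g), six per group, housed at 25 °C, 45–55% RH, 12-h light/dark cycle and acclimatized one week. Dosing was intraperitoneal as a suspension in 10% v/v Tween-80, with a vehicle-only control group. Animals were fasted 36 h, then pylorus-ligated (Shay method) on day 4 and sacrificed 4 h later for ulcer index. Values are mean ± SEM (n = 6), analysed by one-way ANOVA.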

Nc1nc(=O)[nH]c2nc3[nH]c(=S)[nH]c(=O)c3c(-c3ccc(N4CCCCC4)cc3)c12
Activity [1]: 29%
Activity [2]: 44%
Activity [3]: 40%
Activity [4]: 33%
Activity [5]: 39%
Activity [6]: 43%
Activity [7]: 39%
Activity [8]: 46%
Activity [9]: 33%
Activity [10]: 48%
Activity [11]: 35%
Activity [12]: 53%
Activity [13]: 48%
Activity [14]: 51%
Activity [15]: 43%
Activity [16]: 46%
UI [17]: 0.72

CN1CCN(c2ccc(-c3c4c(=O)[nH]c(=S)[nH]c4nc4[nH]c(=S)sc(=N)c34)cc2)CC1
Activity [1]: 22%
Activity [2]: 38%
Activity [3]: 39%
Activity [4]: 29%
Activity [5]: 32%
Activity [6]: 37%
Activity [7]: 32%
Activity [8]: 40%
Activity [9]: 31%
Activity [10]: 42%
Activity [11]: 31%
Activity [12]: 49%
Activity [13]: 46%
Activity [14]: 46%
Activity [15]: 35%
Activity [16]: 38%
UI [17]: 0.85

Nc1nc(=S)[nH]c2nc3[nH]c(=S)[nH]c(=O)c3c(-c3ccc(N4CCOCC4)cc3)c12
Activity [1]: 29%
Activity [2]: 46%
Activity [3]: 39%
Activity [4]: 33%
Activity [5]: 42%
Activity [6]: 43%
Activity [7]: 40%
Activity [8]: 46%
Activity [9]: 33%
Activity [10]: 48%
Activity [11]: 38%
Activity [12]: 55%
Activity [13]: 49%
Activity [14]: 49%
Activity [15]: 45%
Activity [16]: 49%
UI [17]: 0.67

Cc1nc2nc3[nH]c(=S)[nH]c(=O)c3c(-c3ccc(N4CCCCC4)cc3)c2c(=O)[nH]1
Activity [1]: 26%
Activity [2]: 42%
Activity [3]: 36%
Activity [4]: 35%
Activity [5]: 37%
Activity [6]: 34%
Activity [7]: 33%
Activity [8]: 39%
Activity [9]: 29%
Activity [10]: 48%
Activity [11]: 34%
Activity [12]: 56%
Activity [13]: 41%
Activity [14]: 56%
Activity [15]: 43%
Activity [16]: 48%
UI [17]: 0.9

O=c1[nH]cnc2nc3[nH]c(=S)[nH]c(=O)c3c(-c3ccc(N4CCOCC4)cc3)c12
Activity [1]: 29%
Activity [2]: 36%
Activity [3]: 39%
Activity [4]: 29%
Activity [5]: 30%
Activity [6]: 38%
Activity [7]: 36%
Activity [8]: 42%
Activity [9]: 31%
Activity [10]: 44%
Activity [11]: 36%
Activity [12]: 53%
Activity [13]: 46%
Activity [14]: 47%
Activity [15]: 38%
Activity [16]: 45%
UI [17]: 0.86

Nc1ncnc2nc3[nH]c(=S)[nH]c(=O)c3c(-c3ccc(N4CCOCC4)cc3)c12
Activity [1]: 30%
Activity [2]: 36%
Activity [3]: 43%
Activity [4]: 27%
Activity [5]: 38%
Activity [6]: 42%
Activity [7]: 40%
Activity [8]: 47%
Activity [9]: 35%
Activity [10]: 55%
Activity [11]: 38%
Activity [12]: 58%
Activity [13]: 49%
Activity [14]: 57%
Activity [15]: 43%
Activity [16]: 46%
UI [17]: 0.7
